# Shown are actives, neighbours in structure and some others; about 1.1% of the full set was active somewhere.
# Diaph act CS: compounds boosting diaphorase resazurin reduction – biochemical, uHTS, resorufin fluorescence, counter-screen for diaphorase-coupled primary assays, primary screen; Diaphorase/resazurin coupled assay, 16 min; stronger effect = higher value; 1 = vehicle wells, 0 = NADH-free wells; activation factor at 20 µM; 190,000 tested, 0.005% active; AID 1229, 2008;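 active means diaphorase activity raised at least twofold by the compound at 20 µM; inactive means activation factor below 2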
#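 Assay system: bacterial diaphorase enzyme (C. kluyveri) / Input: enzyme 0.07 U/mL final / Medium: 50 mM HEPES pH 7.4 with 4.542 mM MgCl2, 0.005% Tween 20 / Doses: single compound dose of 20 µM, 1% DMSO final / Incubation: 16 min enzyme reaction, ambient temperature / Signal: fluorescence, excitation 544 nm and emission 590 nm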
# PMI act satM6P: human PMI activators, high substrate, primary screen, biochemical, fluorescence intensity, near-saturating mannose 6-phosphate; Mannose-6-phosphate isomerase (Homo sapiens), P34949; coupled PMI enzyme assay, resazurin fluorescence, 20 min; stronger effect = higher value; 1 = untreated enzyme, 0 = substrate-free blank; activation factor at 20 µM; 190,000 tested, 0.34% active; AID 1216, 2008;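 active means activation factor of 2 or more at 20 µM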
# Target sequence (P34949 whole entry, looked up): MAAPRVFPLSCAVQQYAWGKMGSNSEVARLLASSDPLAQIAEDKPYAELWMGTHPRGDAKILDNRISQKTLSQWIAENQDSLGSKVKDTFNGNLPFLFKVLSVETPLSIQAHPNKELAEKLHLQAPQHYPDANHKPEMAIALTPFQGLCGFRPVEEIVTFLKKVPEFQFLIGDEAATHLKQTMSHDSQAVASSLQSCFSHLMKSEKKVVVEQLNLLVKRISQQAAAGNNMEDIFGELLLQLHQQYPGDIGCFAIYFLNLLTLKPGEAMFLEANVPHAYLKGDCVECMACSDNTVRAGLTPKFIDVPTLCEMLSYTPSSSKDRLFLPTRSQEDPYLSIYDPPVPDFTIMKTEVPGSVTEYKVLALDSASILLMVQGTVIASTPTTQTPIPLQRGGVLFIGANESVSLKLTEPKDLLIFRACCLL
#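 Material: human phosphomannose isomerase with PGI, G6PDH, diaphorase coupling enzymes; amount: PMI at 15 ng/mL final; also added: Mannose-6-phosphate 1.0 mM (near-saturating) plus 0.22 mM NADP+; incubation: enzyme reaction with compound 20 min at room temperature; signal: resorufin fluorescence (Ex 544/Em 590 nm) from resazurin via diaphorase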
# G6PDH CS: L. mesenteroides G6PDH inhibitors, counter-screen for G6PDH-coupled screening assays, biochemical, Leuconostoc mesenteroides enzyme | glucose-6-phosphate dehydrogenase [Leuconostoc mesenteroides] | Purified L. mesenteroides G6PDH, diaphorase/resazurin coupled fluorescence, 45 min | inhibition, % at 5 µM | 200,000 tested, 0.12% active | AID 1020, 2008; in the data active means inhibition above about 50%
# Diaphorase inh: diaphorase inhibitors and chemical oxidizers, primary screen, counter-screen for diaphorase-coupled primary assays, biochemical, uHTS, resorufin fluorescence. diaphorase resazurin-to-resorufin fluorescence, NADH, 16 min; bacterial (C. kluyveri) enzyme, not human. inhibition, % at 20 µM. 190,000 tested, 0.69% active. AID 1217, 2008;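 active means primary screen inhibition at 20 µM above a set limit, cut at about 50% in these data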
#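 controls = No-NADH positive control and DMSO neutral control | system = Clostridium kluyveri diaphorase enzyme | timing = reaction incubation of 16 min at room temperature | signal = resorufin fluorescence 544/590 nm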
# Redox H2O2 prof: compounds producing H2O2 with reducing agent – biochemical, NIH compound library profiling, artefact control for MLSCN library redox annotation, primary screen; DTT-dependent redox cycling H2O2, phenol red/HRP absorbance; 100% = 100 µM peroxide control, 0% = buffer; activation, % at 10 µM; 200,000 tested, 0.03% active; AID 878, 2007;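 active means activation of at least 50% relative to the plate's high and low controls in the primary single-dose screen; inactive means activation below 50%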;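 further: compound incubated with DTT at 0.8 mM final as the reducing agent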
# PMI activator: activators of human PMI, primary screen, biochemical, fluorescence intensity, near-Km mannose 6-phosphate | Mannose-6-phosphate isomerase (Homo sapiens), P34949 | purified human PMI, coupled resazurin fluorescence, 20 min; stronger effect = higher value; 1 = vehicle control, 0 substrate-free wells | activation factor at 20 µM | 190,000 tested, 0.005% active | AID 1214, 2008;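 active means activation factor of 2 or more at 20 µM, relative to plate controls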
# A number is an active result; 0 = inactive; - = no result shown.
SMILES,Diaph act CS,PMI act satM6P,G6PDH CS,Diaphorase inh,Redox H2O2 prof,PMI activator
O=C1C(Cl)=C(NCCN2CCCCC2)C(=O)c2ccccc21,0,0,51,0,0,0
CC(C)NC(=O)c1ccc2c(c1)S(=O)(=O)c1ccccc1C2=O,0,0,0,0,0,0
CCn1c(SC2CCOC2=O)nnc1-c1ccc(Cl)cc1 (stereo unspecified),0,0,0,0,0,0
CC12CCC(C(=O)N(CSC(=S)N/N=C\c3ccccc3O)C1=O)C2(C)C (stereo unspecified),0,0,0,56.7,0,0
Cn1c(=O)c(-c2cc(=O)[nH][nH]2)c(O)c2ccccc21,0,0,0,0,0,0
C=C1c2cc(OC)ccc2NC(=O)N1CC,0,2,0,0,0,0
Cc1ccc2c(C)cc(=S)[nH]c2c1,0,2.8,0,0,0,0
CC(Sc1ccc2nnc(-c3ccc(F)cc3)n2n1)C(=O)O (stereo unspecified),0,2.2,0,0,0,0
Nc1nc(-c2ccccc2)nc2sc3c(c12)CCCC3,0,0,0,0,0,0
Cc1ccc(-c2nc(CN(C)Cc3cccc4cnccc34)c(C)o2)s1,0,0,0,0,0,0
CCCCn1c(NC(=O)c2ccco2)c(S(=O)(=O)c2ccc(C)cc2)c2nc3ccccc3nc21,0,0,0,69,0,0
CCNC1=C(Cl)C(=O)c2ccccc2C1=O,0,0,0,0,0,0
CCOC(=O)c1cc(NC(=O)c2ccccc2)c(=O)oc1C(F)(F)F,0,2.2,0,0,0,0
COc1ccc(C(=O)c2c(C(F)(F)F)oc3c2C(=O)c2ccccc2C3=O)cc1OC,0,0,59,0,0,0
COc1ccc(CN2CCN(Cc3csc(C(C)=O)c3)CC2CCO)c(C)c1C (stereo unspecified),0,0,0,0,0,0
Cn1c(=O)c2cn3c(c2n(C)c1=O)C(c1ccccc1)CC(c1ccccc1)=N3 (stereo unspecified),0,2,0,0,0,0
CCOC(=O)c1cc(-c2ccccc2)sc1NC(=O)C(C)OC(=O)c1cccnc1Cl (stereo unspecified),0,0,0,0,0,0
COCc1cc(C)nc2sc(C(=O)N3CCN(c4ccccc4)CC3)c(N)c12,0,0,0,0,0,0
O=C(NC1CCS(=O)(=O)C1)/C(=C\c1ccc(F)cc1)NC(=O)c1ccccc1 (stereo unspecified),0,0,0,0,0,0
O=[N+]([O-])c1ccc(Sc2ccccc2)nc1,0,0,0,0,0,0
NNC(=O)c1ccc2ccccc2n1,0,0,0,0,0,0
CCCCC1OC2(C)OC(=N)C1(C#N)C(C#N)(C#N)C2c1ccccc1 (stereo unspecified),0,0,0,58,0,0
CC(=O)c1ccc(NC(=O)c2ccc(C)c(Br)c2)cc1,0,0,0,94,0,0
CCOc1ccccc1-c1c2cc(O)c(=O)cc-2oc2cc(O)c(O)cc12,0,0,0,0,0,0
CCN1/C(=C/C(C)=O)Sc2ccc(OC)cc21,0,0,0,0,0,0
SMILES,Diaph act CS,PMI act satM6P,G6PDH CS,Diaphorase inh,Redox H2O2 prof,PMI activator
CCC1=NN2C(=N)/C(=C\c3ccc(SCc4ccco4)o3)C(=O)N=C2S1,0,0,0,56,0,0
CCC1=NN2C(=N)/C(=C/c3c(C)nn(-c4ccccc4)c3Cl)C(=O)N=C2S1,0,0,0,0,0,0
COC(=O)CC1C(=O)NCCN1C(=O)CSc1nc2ccc([N+](=O)[O-])cc2s1 (stereo unspecified),0,0,0,0,0,0
Cc1ccc(OCC(=O)Nc2cccc(S(=O)(=O)N3CCCCCC3)c2)c([N+](=O)[O-])n1,0,0,0,0,0,0
O=C(O)CC1S/C(=N/N=C/c2ccc(-c3ccccc3[N+](=O)[O-])o2)NC1=O (stereo unspecified),0,0,0,52,0,0
O=[N+]([O-])c1ccccc1C1Nc2cccc3cccc(c23)N1,0,0,0,57,0,0
COc1cc(OC)cc(-c2nc3ccccc3c(=O)n2OC(=O)c2ccc(C)c(C)c2)c1,0,0,0,0,0,0
O=[N+]([O-])c1cccc(/C=N/Nc2nc(NCc3ccccc3)nc(N3CCOCC3)n2)c1O,-,-,0,-,0,-
NS(=O)(=O)c1ccc(NC(=O)CSc2nc3ccccc3[nH]2)cc1,0,0,0,0,0,0
CC(C)(C)OC(=O)[C@H]1[C@H](c2ccc([N+](=O)[O-])cc2)C2(C(=O)c3ccccc3C2=O)C2c3ccccc3C=NN21 (stereo partly specified),0,0,0,0,0,0
COc1ccc(OC)c(-c2c3cc(O)c(=O)cc-3oc3cc(O)c(O)cc23)c1,0,0,0,88,0,0
Cc1ccc(-c2nnc3ccc(SC(C)C(=O)O)nn23)cc1 (stereo unspecified),0,0,0,0,0,0
CC1=C(C(=O)OCc2ccc3c(c2)OCO3)C(c2ccc(O)c([N+](=O)[O-])c2)NC(=O)N1 (stereo unspecified),0,0,0,52,0,0
O=C1C(Cl)=C(N2CCCCC2)C(=O)C(Cl)=C1c1cnc(N2CCCCC2)s1,0,0,0,62,0,0
Cc1ccc(NC(=O)Nc2ccc(S(N)(=O)=O)cc2)cc1,0,0,0,0,0,0
O=C(c1cc2ccccc2o1)N(C1CC1)C1(C(=O)Nc2ccccc2)CCCC1,0,0,0,0,0,0
CCNC(=O)NC(=O)C(C)Oc1ccc(Br)cc1Br (stereo unspecified),0,0,0,0,0,0
O=C1/C(=C\c2ccc(O)c(O)c2)C(c2ccccc2)=NN1c1ccccc1,0,0,0,65,0,0
Cc1ccc(S(=O)(=O)c2ccc(NN)cc2)cc1,0,2.5,0,0,0,0
Nc1nc2n(n1)C(=O)CC(c1ccccc1[N+](=O)[O-])N2 (stereo unspecified),0,0,0,0,0,0
CCOC(=O)C(=O)NNc1ccc(Cl)cc1,0,2.5,0,0,0,0
O=C(Nc1ccc(Cl)cc1)/C(=C/c1ccc([N+](=O)[O-])cc1)c1nc2ccccc2s1,0,0,0,0,0,0
CSc1nc(-c2ccco2)nn1S(=O)(=O)c1ccc(C)cc1,0,0,0,58,0,0

# Bioassay records (PubChem)
